# Laboratory results reported in ChEMBL document CHEMBL3259629, “Discovery and optimization of piperidyl-1,2,3-triazole ureas as potent, selective, and in vivo-active inhibitors of α/β-hydrolase domain containing 6 (ABHD6)” (J Med Chem, 2013).
# Legend:
# [1] = target: 1-acylglycerol-3-phosphate O-acyltransferase ABHD5 (Mus musculus) (UniProt Q9DBL9); conditions: Neuro2a, 3 nM
# [2] = target: T1, Hormone-sensitive lipase (Mus musculus) (UniProt P54310); conditions: Neuro2a, 3 nM
# T1 sequence (whole entry): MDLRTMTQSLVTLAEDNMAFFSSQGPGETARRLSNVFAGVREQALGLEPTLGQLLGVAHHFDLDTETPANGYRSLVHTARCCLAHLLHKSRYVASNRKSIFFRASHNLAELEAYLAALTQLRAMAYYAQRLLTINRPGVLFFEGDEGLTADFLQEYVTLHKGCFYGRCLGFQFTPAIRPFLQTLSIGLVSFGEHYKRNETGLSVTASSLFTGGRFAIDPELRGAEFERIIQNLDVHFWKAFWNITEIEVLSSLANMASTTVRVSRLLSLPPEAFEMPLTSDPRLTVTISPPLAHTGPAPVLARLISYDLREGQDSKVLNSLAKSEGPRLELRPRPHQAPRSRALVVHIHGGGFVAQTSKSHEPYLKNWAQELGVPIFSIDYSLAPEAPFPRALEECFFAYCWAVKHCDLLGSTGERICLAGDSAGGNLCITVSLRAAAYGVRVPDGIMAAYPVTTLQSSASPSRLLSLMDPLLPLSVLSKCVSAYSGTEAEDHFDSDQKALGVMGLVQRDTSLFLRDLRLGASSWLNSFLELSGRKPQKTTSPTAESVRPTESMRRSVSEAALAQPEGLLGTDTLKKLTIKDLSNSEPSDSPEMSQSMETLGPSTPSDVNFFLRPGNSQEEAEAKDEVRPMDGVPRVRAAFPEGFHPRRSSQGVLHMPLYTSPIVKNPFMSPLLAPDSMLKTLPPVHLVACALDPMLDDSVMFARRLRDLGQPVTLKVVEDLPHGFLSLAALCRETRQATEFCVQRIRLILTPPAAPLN
# [3] = target: T2, Monoacylglycerol lipase ABHD6 (Mus musculus) (UniProt Q8R2Y0); test: Inhibition of ABHD6 in FP-rhodamine-labelled mouse brain membrane at 1 nM preincubated for 30 mins followed by FP-rhodamine labelling measured after 30 mins by gel-based competitive ABPP assay; type: tissue-based
# T2 sequence (whole entry): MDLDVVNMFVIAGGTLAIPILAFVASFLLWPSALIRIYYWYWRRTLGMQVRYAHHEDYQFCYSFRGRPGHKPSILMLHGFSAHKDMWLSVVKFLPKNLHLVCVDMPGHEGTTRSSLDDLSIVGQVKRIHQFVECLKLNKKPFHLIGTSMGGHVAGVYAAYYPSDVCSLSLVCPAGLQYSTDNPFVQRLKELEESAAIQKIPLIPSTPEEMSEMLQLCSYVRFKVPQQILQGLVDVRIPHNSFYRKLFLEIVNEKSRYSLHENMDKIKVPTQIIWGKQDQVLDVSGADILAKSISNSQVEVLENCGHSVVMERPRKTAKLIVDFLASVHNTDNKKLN
# Procedure, shortened: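 Mouse brain membrane proteome (1 mg/mL) preincubated with compound for 30 min at 37 °C, then labelled with FP-rhodamine or HT-01 (1 μM final) for 30 min at 37 °C. Quenched in SDS loading buffer, run on 10% SDS-PAGE and scanned for in-gel fluorescence. Bands assigned by gel migration.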
# [4] = target: T3, Acylamino-acid-releasing enzyme (Mus musculus) (UniProt Q8R146); conditions: Neuro2a, 3 nM
# T3 sequence (whole entry): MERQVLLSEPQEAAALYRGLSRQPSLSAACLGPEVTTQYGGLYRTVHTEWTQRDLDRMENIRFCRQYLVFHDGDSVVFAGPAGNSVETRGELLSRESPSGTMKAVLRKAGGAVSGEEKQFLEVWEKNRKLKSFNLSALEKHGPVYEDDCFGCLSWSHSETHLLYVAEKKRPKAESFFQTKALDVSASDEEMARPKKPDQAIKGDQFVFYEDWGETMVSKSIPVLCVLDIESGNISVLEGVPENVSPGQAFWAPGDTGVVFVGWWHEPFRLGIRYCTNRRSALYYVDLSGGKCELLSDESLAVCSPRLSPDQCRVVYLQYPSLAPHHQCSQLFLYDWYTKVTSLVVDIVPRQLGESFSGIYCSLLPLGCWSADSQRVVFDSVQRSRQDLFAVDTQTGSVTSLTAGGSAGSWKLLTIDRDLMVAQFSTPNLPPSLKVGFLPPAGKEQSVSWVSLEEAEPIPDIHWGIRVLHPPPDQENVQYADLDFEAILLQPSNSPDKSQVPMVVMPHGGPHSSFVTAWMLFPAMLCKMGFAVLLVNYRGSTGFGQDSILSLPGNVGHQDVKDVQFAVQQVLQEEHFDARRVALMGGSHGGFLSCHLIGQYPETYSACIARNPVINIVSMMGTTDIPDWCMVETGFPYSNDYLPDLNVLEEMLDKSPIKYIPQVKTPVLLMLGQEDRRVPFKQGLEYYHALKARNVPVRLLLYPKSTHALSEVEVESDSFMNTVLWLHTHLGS
# [5] = target: T4, Marginal zone B- and B1-cell-specific protein (Mus musculus) (UniProt Q9D8I1); conditions: Neuro2a, 3 nM
# T4 sequence (whole entry): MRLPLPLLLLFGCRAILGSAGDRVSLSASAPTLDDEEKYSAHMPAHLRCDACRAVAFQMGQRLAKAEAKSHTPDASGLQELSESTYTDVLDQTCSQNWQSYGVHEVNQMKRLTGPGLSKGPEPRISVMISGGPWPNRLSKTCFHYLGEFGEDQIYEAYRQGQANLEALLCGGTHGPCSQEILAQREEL
# [6] = target: T5, Diacylglycerol lipase-beta (Mus musculus) (UniProt Q91WC9); conditions: Neuro2a, 3 nM
# T5 sequence (whole entry): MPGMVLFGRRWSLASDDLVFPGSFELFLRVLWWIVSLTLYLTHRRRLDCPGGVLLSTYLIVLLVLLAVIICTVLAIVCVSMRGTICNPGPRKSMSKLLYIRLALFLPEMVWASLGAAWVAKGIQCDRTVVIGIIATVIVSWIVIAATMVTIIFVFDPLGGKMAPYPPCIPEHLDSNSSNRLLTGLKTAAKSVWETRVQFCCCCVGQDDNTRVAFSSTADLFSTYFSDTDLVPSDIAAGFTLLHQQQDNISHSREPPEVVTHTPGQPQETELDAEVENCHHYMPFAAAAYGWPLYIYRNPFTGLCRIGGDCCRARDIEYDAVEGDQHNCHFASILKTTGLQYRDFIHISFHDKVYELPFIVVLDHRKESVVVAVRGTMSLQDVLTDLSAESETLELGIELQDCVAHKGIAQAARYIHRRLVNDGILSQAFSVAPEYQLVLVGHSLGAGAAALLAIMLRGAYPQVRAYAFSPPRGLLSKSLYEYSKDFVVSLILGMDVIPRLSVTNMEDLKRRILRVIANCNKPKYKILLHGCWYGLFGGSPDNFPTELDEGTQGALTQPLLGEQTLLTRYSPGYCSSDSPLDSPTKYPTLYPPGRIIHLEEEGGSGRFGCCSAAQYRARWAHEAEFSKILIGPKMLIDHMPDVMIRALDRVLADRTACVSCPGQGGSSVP
# Sequence of 1-acylglycerol-3-phosphate O-acyltransferase ABHD5 (Mus musculus) (Q9DBL9 whole entry, looked up): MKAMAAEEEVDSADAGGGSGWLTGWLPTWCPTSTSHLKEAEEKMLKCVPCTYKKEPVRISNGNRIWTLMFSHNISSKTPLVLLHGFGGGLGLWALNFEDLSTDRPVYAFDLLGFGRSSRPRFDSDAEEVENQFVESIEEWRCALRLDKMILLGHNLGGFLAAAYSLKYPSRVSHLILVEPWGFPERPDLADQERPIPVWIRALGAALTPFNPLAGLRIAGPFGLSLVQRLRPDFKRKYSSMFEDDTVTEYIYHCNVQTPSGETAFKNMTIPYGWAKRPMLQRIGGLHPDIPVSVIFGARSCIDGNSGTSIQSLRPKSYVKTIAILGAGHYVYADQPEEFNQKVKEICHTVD
smiles,measurement,setting,value
O=C(N1CCCCC1c1ccccc1)n1cc(-c2ccc(-c3cccc(CO)c3)cc2)nn1 (racemic),inhibition,[1],< 50%
same,inhibition,[2],< 50%
same,inhibition,[3],29%
same,inhibition,[4],< 50%
same,inhibition,[5],< 50%
same,inhibition,[6],< 50%
O=C(c1cccc(-c2ccc(-c3cn(C(=O)N4CCCCC4c4ccccc4)nn3)cc2)c1)N1CCCCC1 (racemic),inhibition,[1],< 50%
same,inhibition,[2],< 50%
same,inhibition,[3],51%
same,inhibition,[4],< 50%
same,inhibition,[5],< 50%
same,inhibition,[6],< 50%
O=C(O)c1cccc(-c2ccc(-c3cn(C(=O)N4CCCCC4Cc4ccccc4)nn3)cc2)c1 (racemic),inhibition,[1],< 50%
same,inhibition,[2],< 50%
same,inhibition,[3],62%
same,inhibition,[4],< 50%
same,inhibition,[5],< 50%
same,inhibition,[6],< 50%
